Measurements published in ChEMBL document CHEMBL1153413, “Pyranonaphthoquinone lactones: a new class of AKT selective kinase inhibitors alkylate a regulatory loop cysteine” (J Med Chem, 2009).
Calls of active or inactive are those of the source. The rule behind the calls is not given here.

Legend:
[1] = biological target: T1, RAC-alpha serine/threonine-protein kinase (Homo sapiens, UniProt P31749); assay: Inhibition of AKT
[2] = Cytotoxicity against human MDA468 cells expressing AKT; assay type: functional, cell-based, MDA-MB-468; conditions: Homo sapiens, MDA-MB-468
[3] = biological target: T1, RAC-alpha serine/threonine-protein kinase; assay: Inhibition of AKT at < 10 uM
[4] = biological target: Cyclin-dependent kinase 1/cyclin B1 (Homo sapiens) (UniProt P06493+P14635); assay: Inhibition of CDK1/cyclin B at 1 uM; assay type: protein-complex assay
Method in brief: (§1)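 Single-concentration (1 µM) selectivity screen run as an outsourced commercial panel of 45 kinases.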

[5] = biological target: Tyrosine-protein kinase SYK (Homo sapiens) (UniProt P43405); assay: Inhibition of SYK at 1 uM; method in brief: as §1
[6] = biological target: Tyrosine-protein kinase Fyn (Homo sapiens) (UniProt P06241); assay: Inhibition of FYN at 1 uM; method in brief: as §1
[7] = biological target: Proto-oncogene tyrosine-protein kinase Src (Homo sapiens) (UniProt P12931); assay: Inhibition of SRC at 1 uM; method in brief: as §1
[8] = biological target: Platelet-derived growth factor receptor beta (Homo sapiens) (UniProt P09619); assay: Inhibition of PDGFRB at 1 uM; method in brief: as §1
Chain of Platelet-derived growth factor receptor beta (Homo sapiens) (P09619 whole entry): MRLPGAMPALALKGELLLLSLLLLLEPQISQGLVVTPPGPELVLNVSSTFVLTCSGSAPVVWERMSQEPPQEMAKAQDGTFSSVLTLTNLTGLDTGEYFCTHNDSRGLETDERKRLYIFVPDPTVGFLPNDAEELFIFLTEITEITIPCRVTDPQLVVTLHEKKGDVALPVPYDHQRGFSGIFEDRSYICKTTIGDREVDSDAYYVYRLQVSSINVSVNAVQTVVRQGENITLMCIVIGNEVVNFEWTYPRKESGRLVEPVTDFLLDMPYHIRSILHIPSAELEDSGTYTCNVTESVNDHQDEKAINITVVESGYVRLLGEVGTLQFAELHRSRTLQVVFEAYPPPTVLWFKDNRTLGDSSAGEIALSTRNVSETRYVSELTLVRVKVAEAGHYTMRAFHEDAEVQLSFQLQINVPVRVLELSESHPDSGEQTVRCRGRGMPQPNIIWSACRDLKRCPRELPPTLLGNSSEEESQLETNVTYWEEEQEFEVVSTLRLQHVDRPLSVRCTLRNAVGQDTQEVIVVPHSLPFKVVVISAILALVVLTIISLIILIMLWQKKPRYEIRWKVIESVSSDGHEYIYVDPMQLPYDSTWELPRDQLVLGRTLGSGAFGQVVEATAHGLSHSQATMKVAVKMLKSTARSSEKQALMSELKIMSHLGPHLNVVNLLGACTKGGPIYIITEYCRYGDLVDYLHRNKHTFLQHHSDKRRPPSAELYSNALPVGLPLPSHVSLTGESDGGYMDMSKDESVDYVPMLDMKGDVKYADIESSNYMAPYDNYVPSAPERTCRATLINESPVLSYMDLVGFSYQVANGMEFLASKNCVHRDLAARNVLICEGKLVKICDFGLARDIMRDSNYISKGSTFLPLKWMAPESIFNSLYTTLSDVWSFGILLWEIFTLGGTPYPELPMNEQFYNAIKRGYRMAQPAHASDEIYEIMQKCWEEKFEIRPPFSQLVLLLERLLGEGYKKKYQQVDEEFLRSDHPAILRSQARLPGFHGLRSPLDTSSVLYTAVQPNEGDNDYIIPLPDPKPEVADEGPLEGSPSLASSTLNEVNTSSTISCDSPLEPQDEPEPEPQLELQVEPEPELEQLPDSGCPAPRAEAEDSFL

[9] = biological target: Inhibitor of nuclear factor kappa-B kinase subunit beta (Homo sapiens) (UniProt O14920); assay: Inhibition of IKBKB at 1 uM; method in brief: as §1
[10] = biological target: Insulin-like growth factor 1 receptor (Homo sapiens) (UniProt P08069); assay: Inhibition of IGF1R at 1 uM; method in brief: as §1
[11] = biological target: Mitogen-activated protein kinase 14 (Homo sapiens) (UniProt Q16539); assay: Inhibition of MAPK14 at 1 uM; method in brief: as §1
[12] = biological target: Fibroblast growth factor receptor 1 (Homo sapiens) (UniProt P11362); assay: Inhibition of FGFR1 at 1 uM; method in brief: as §1
[13] = biological target: Protein kinase C alpha type (Homo sapiens) (UniProt P17252); assay: Inhibition of PRKCA at 1 uM; method in brief: as §1
[14] = biological target: Epidermal growth factor receptor (Homo sapiens) (UniProt P00533); assay: Inhibition of EGFR at 1 uM; method in brief: as §1
[15] = biological target: Tyrosine-protein kinase Lck (Homo sapiens) (UniProt P06239); assay: Inhibition of LCK at 1 uM; method in brief: as §1
[16] = biological target: Mitogen-activated protein kinase 1 (Homo sapiens) (UniProt P28482); assay: Inhibition of MAPK1 at 1 uM; method in brief: as §1
[17] = biological target: Platelet-derived growth factor receptor alpha (Homo sapiens) (UniProt P16234); assay: Inhibition of PDGFRA at 1 uM; method in brief: as §1
[18] = biological target: High affinity nerve growth factor receptor (Homo sapiens) (UniProt P04629); assay: Inhibition of NTRK1 at 1 uM; method in brief: as §1
[19] = biological target: T1, RAC-alpha serine/threonine-protein kinase; assay: Inhibition of AKT1 at 1 uM; method in brief: as §1
[20] = biological target: Focal adhesion kinase 1 (Homo sapiens) (UniProt Q05397); assay: Inhibition of PTK2 at 1 uM; method in brief: as §1
[21] = system: RAC-alpha serine/threonine-protein kinase (Homo sapiens), P31749 [C296A,C310A]; assay: Inhibition of AKT C296A/C310A mutant up to 40 uM
Chain of RAC-alpha serine/threonine-protein kinase (Homo sapiens), P31749 [C296A,C310A] (P31749 whole entry C296A/C310A): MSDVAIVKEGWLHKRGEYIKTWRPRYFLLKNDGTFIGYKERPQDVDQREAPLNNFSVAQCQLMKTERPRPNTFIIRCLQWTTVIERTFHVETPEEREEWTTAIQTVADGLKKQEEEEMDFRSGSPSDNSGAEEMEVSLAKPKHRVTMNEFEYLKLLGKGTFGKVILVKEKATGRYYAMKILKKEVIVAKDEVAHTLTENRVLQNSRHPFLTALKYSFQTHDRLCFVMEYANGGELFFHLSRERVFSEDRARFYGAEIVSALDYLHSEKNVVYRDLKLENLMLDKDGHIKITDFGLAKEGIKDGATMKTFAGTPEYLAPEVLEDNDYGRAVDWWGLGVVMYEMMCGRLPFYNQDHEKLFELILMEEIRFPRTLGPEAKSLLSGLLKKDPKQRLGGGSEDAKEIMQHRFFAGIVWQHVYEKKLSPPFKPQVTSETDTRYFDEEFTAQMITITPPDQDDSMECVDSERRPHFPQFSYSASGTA

[22] = biological target: Dual specificity mitogen-activated protein kinase kinase 1 (Homo sapiens) (UniProt Q02750); assay: Inhibition of MAP2K1 at 1 uM; method in brief: as §1
[23] = biological target: Tyrosine-protein kinase CSK (Homo sapiens) (UniProt P41240); assay: Inhibition of CSK at 1 uM; method in brief: as §1
[24] = biological target: Mitogen-activated protein kinase kinase kinase kinase 5 (Homo sapiens) (UniProt Q9Y4K4); assay: Inhibition of MAP4K5 at 1 uM; method in brief: as §1
[25] = biological target: RAC-beta serine/threonine-protein kinase (Homo sapiens) (UniProt P31751); assay: Inhibition of AKT2 at 1 uM; method in brief: as §1
Chain of RAC-beta serine/threonine-protein kinase (Homo sapiens) (P31751 whole entry): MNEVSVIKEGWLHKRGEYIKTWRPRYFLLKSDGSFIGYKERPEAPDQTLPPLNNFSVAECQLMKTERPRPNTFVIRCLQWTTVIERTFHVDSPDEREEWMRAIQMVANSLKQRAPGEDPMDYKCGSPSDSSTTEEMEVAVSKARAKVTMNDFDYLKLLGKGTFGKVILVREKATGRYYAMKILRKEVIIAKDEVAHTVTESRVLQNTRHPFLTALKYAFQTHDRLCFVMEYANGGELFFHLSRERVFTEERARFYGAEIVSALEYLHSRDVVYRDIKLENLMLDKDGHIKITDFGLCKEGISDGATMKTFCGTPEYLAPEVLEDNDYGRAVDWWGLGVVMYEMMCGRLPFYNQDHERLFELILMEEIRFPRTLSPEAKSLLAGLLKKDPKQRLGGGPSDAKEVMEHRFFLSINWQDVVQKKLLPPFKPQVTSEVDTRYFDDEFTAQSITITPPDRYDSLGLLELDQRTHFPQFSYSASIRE

[26] = biological target: Cyclin-dependent kinase 2 (Homo sapiens) (UniProt P24941); assay: Inhibition of CDK2/cyclin A at 1 uM; method in brief: as §1
[27] = biological target: Insulin receptor (Homo sapiens) (UniProt P06213); assay: Inhibition of INSR at 1 uM; method in brief: as §1
[28] = biological target: RAC-alpha serine/threonine-protein kinase (Homo sapiens, UniProt P31749, C310A); assay: Inhibition of AKT C310A mutant
[29] = biological target: Mitogen-activated protein kinase 3 (Homo sapiens) (UniProt P27361); assay: Inhibition of MAPK3 at 1 uM; method in brief: as §1
[30] = biological target: Tyrosine-protein kinase Yes (Homo sapiens) (UniProt P07947); assay: Inhibition of YES1 at 1 uM; method in brief: as §1
[31] = biological target: Ephrin type-A receptor 1 (Homo sapiens) (UniProt P21709); assay: Inhibition of EPHA1 at 1 uM; method in brief: as §1
[32] = biological target: Vascular endothelial growth factor receptor 2 (Homo sapiens) (UniProt P35968); assay: Inhibition of KDR at 1 uM; method in brief: as §1
[33] = biological target: Serine/threonine-protein kinase Nek2 (Homo sapiens) (UniProt P51955); assay: Inhibition of NEK2 at 1 uM; method in brief: as §1
Chain of Serine/threonine-protein kinase Nek2 (Homo sapiens) (P51955 whole entry): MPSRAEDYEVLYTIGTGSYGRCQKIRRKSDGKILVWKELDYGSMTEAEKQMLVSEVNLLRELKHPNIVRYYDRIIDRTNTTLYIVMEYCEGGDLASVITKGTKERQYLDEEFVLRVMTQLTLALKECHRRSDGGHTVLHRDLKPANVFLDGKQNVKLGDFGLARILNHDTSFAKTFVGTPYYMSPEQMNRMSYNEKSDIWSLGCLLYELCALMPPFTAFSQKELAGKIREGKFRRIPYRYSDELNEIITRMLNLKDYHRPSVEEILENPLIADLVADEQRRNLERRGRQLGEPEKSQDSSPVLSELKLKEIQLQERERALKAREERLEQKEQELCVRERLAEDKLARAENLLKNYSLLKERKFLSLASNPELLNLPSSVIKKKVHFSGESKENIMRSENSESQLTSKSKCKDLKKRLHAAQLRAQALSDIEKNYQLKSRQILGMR

[34] = biological target: Serine/threonine-protein kinase Chk1 (Homo sapiens) (UniProt O14757); assay: Inhibition of CHEK1 at 1 uM; method in brief: as §1
[35] = biological target: Serine/threonine-protein kinase PLK1 (Homo sapiens) (UniProt P53350); assay: Inhibition of PLK1 at 1 uM; method in brief: as §1
Chain of Serine/threonine-protein kinase PLK1 (Homo sapiens) (P53350 whole entry): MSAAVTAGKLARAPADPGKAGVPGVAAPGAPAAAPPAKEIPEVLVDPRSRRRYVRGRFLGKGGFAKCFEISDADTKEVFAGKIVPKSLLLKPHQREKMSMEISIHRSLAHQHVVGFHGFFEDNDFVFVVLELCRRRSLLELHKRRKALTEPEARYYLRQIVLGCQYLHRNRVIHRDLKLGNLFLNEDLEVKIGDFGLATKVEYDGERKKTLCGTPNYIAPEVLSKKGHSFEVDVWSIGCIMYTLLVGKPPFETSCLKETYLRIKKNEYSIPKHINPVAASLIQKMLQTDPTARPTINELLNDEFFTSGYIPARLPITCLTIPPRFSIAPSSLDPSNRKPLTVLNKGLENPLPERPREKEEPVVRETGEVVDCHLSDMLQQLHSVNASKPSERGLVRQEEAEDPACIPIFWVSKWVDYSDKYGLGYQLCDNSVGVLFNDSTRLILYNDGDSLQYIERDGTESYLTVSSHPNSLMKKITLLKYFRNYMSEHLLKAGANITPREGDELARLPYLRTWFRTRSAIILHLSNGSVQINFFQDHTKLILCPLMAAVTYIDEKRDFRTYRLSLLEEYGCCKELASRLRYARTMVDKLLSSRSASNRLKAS

[36] = biological target: Tyrosine-protein kinase BTK (Homo sapiens) (UniProt Q06187); assay: Inhibition of BTK at 1 uM; method in brief: as §1
[37] = biological target: Receptor tyrosine-protein kinase erbB-4 (Homo sapiens) (UniProt Q15303); assay: Inhibition of ERBB4 at 1 uM; method in brief: as §1
[38] = biological target: Tyrosine-protein kinase Lyn (Homo sapiens) (UniProt P07948); assay: Inhibition of LYN A at 1 uM; method in brief: as §1
[39] = biological target: Tyrosine-protein kinase ABL1 (Homo sapiens) (UniProt P00519); assay: Inhibition of ABL1 at 1 uM; method in brief: as §1
[40] = biological target: Aurora kinase A (Homo sapiens) (UniProt O14965); assay: Inhibition of STK6 at 1 uM; method in brief: as §1
[41] = biological target: Protein kinase C theta type (Homo sapiens) (UniProt Q04759); assay: Inhibition of PRKCQ at 1 uM; method in brief: as §1
[42] = biological target: Rho-associated protein kinase 1 (Homo sapiens) (UniProt Q13464); assay: Inhibition of ROCK1 at 1 uM; method in brief: as §1
Chain of Rho-associated protein kinase 1 (Homo sapiens) (Q13464 2-1354 limits assumed): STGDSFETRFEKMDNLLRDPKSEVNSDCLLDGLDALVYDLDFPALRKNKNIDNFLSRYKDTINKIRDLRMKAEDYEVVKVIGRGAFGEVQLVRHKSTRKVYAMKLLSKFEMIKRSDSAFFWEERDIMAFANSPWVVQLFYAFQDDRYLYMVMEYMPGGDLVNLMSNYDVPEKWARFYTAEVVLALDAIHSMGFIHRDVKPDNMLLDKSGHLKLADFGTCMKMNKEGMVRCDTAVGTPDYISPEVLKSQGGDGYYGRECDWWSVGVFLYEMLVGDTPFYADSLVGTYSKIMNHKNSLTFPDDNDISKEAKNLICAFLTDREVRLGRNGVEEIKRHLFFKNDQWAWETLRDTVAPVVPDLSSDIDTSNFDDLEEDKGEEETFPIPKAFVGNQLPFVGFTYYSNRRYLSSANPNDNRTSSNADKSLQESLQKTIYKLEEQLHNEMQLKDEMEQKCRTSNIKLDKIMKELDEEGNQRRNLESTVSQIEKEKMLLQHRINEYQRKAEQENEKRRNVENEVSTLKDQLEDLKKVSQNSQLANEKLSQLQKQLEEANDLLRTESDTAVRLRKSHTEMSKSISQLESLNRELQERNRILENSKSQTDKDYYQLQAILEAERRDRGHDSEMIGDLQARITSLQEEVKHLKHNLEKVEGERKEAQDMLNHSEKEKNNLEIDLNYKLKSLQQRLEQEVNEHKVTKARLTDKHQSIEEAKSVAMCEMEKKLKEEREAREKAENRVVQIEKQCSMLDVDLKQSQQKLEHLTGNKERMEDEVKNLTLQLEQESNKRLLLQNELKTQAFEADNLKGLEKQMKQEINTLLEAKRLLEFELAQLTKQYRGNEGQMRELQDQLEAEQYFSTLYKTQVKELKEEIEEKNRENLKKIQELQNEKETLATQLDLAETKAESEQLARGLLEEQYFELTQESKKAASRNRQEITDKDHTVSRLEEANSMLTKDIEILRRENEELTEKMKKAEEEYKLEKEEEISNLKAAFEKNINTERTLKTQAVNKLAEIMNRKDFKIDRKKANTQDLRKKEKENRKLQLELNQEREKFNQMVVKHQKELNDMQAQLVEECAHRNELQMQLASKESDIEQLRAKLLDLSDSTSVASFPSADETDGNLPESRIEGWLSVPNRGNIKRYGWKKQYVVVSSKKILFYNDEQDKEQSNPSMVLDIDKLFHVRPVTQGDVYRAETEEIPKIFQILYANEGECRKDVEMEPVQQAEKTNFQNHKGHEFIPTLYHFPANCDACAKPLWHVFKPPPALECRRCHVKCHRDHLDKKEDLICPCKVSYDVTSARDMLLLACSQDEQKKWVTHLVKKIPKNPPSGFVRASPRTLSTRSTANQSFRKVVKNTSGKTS

[43] = biological target: Receptor-type tyrosine-protein kinase FLT3 (Homo sapiens) (UniProt P36888); assay: Inhibition of FLT3 at 1 uM; method in brief: as §1
[44] = biological target: Serine/threonine-protein kinase Sgk1 (Homo sapiens) (UniProt O00141); assay: Inhibition of SGK at 1 uM; method in brief: as §1
[45] = biological target: Hepatocyte growth factor receptor (Homo sapiens) (UniProt P08581); assay: Inhibition of MET at 1 uM; method in brief: as §1
[46] = biological target: cAMP-dependent protein kinase catalytic subunit alpha (Homo sapiens) (UniProt P17612); assay: Inhibition of PRKACA at 1 uM; method in brief: as §1
[47] = biological target: Ribosomal protein S6 kinase beta-1 (Homo sapiens) (UniProt P23443); assay: Inhibition of RPS6KB1 at 1 uM; method in brief: as §1
[48] = biological target: Vascular endothelial growth factor receptor 1 (Homo sapiens) (UniProt P17948); assay: Inhibition of FLT1 at 1 uM; method in brief: as §1
[49] = biological target: Macrophage colony-stimulating factor 1 receptor (Homo sapiens) (UniProt P07333); assay: Inhibition of CSF1R at 1 uM; method in brief: as §1
[50] = biological target: RAC-alpha serine/threonine-protein kinase (Homo sapiens, UniProt P31749, C296A); assay: Inhibition of AKT C296A mutant

T1 sequence (P31749 whole entry): as the sequence (P31749 whole entry C296A/C310A) above, with A296C, A310C counted along it

Work on `CC1(C)O[C@@H]2CC(=O)O[C@@H]2C2=C1C(=O)c1ccccc1C2=O` (racemic) yielded an IC50 [1] of 1440 nM and an IC50 [2] of 230 nM.

Molecule `O=C1C[C@H]2O[C@H](c3cccs3)C3=C(C(=O)c4ccccc4C3=O)[C@H]2O1` has an IC50 [1] of 57 nM and an IC50 [2] of 600 nM.

In the case of `CCOC(=O)C[C@@H]1CC2=C(C(=O)c3ccccc3C2=O)[C@H](c2ccc(O)cc2)O1` (racemic), the Activity [3] is reported as “inactive”.

With `CCOC(=O)C[C@@H]1CC2=C(C(=O)c3ccccc3C2=O)C(C)(C)O1` (racemic) the Activity [3] was “inactive”.

Molecule `CCC[C@H]1O[C@H](CC(=O)O)CC2=C1C(=O)c1c(O)cccc1C2=O` [DEOXYFRENOLICIN] has an IC50 [1] of 424 nM and an IC50 [2] of 330 nM.

Work on `O=C1C[C@H]2O[C@@H](c3cccc(O)c3)C3=C(C(=O)c4ccccc4C3=O)[C@H]2O1` (racemic) yielded an IC50 [1] of 350 nM and an IC50 [2] of 1000 nM.

Work on `C[C@H]1O[C@@H]2CC(=O)O[C@@H]2C2=C1C(=O)c1ccccc1C2=O` yielded an IC50 [1] of 150 nM and an IC50 [2] of 480 nM.

`C[C@H]1O[C@@H]2CC(=O)O[C@@H]2C2=C1C(=O)c1c(ccc([C@H]3C[C@@H](N(C)C)[C@H](O)[C@@H](C)O3)c1O)C2=O` [LACTOQUINOMYCIN] gave an inhibition [4] of 2%, an inhibition [5] of 2% and an inhibition [6] of 17%. The inhibition [7] was 0%, the inhibition [8] was 32% and the inhibition [9] was 41%. It also gave an inhibition [10] of 2%, an inhibition [11] of 49% and an inhibition [12] of 38%. For the same molecule, the inhibition [13] was 16%, the inhibition [14] was 26% and the inhibition [15] was 0%. The inhibition [16] was 6%, the inhibition [17] was 15% and the inhibition [18] was 14%. For the same molecule, the inhibition [19] was 92%, the inhibition [20] was 12% and the Activity [21] was “inactive”. For the same molecule, the inhibition [22] was 0%, the inhibition [23] was 0% and the inhibition [24] was 34%. The inhibition [25] was 99%, the inhibition [26] was 0% and the inhibition [27] was 1%. It also gave an IC50 [28] of 38500 nM, an inhibition [29] of 7% and an inhibition [30] of 14%. It also gave an IC50 [1] of 149 nM, an inhibition [31] of 8% and an inhibition [32] of 21%. The inhibition [33] was 0%, the inhibition [34] was 10% and the inhibition [35] was 0%. For the same molecule, the inhibition [36] was 1%, the inhibition [37] was 5% and the inhibition [38] was 3%. It also gave an inhibition [39] of 0%, an inhibition [40] of 17% and an inhibition [41] of 22%. It also gave an inhibition [42] of 1%, an inhibition [43] of 4% and an inhibition [44] of 20%. It also gave an inhibition [45] of 14%, an IC50 [2] of 50 nM and an inhibition [46] of 0%. It also gave an inhibition [47] of 16%, an inhibition [48] of 29% and an inhibition [49] of 6%. For the same molecule, the IC50 [50] was 30400 nM.

For `CCOC(=O)C[C@@H]1CC2=C(C(=O)c3ccccc3C2=O)[C@@H](C)O1`, the Activity [3] was “inactive”.

With `CCOC(=O)C[C@@H]1CC2=C(C(=O)c3ccccc3C2=O)C2(CCCC2)O1` (racemic) the Activity [3] was “inactive”.

With `CCOC(=O)C[C@@H]1CC2=C(C(=O)c3ccccc3C2=O)[C@H](c2cccc(O)c2)O1` (racemic) the Activity [3] was “inactive”.

For `CCOC(=O)C[C@@H]1CC2=C(C(=O)c3ccccc3C2=O)[C@H](c2ccc(N)cc2)O1` (racemic), the Activity [3] was “inactive”.

With `CCOC(=O)C[C@@H]1CC2=C(C(=O)c3ccccc3C2=O)[C@@H](c2ccsc2)O1` (stereo in doubt; (+)) the Activity [3] was “inactive”.

For `CCOC(=O)C[C@@H]1CC2=C(CO1)C(=O)c1ccccc1C2=O`, the Activity [3] was “inactive”.

Work on `O=C1C[C@H]2O[C@H](c3ccsc3)C3=C(C(=O)c4ccccc4C3=O)[C@H]2O1` (stereo in doubt; (+)) yielded an IC50 [1] of 122 nM and an IC50 [2] of 300 nM.
